Assay outcomes from PubChem.
This is a sample that favours compounds with a hit; in the whole collection about 2.2% have one here.
ASAP1 GAP inh – inhibitors of human ASAP1 ArfGAP activity; Q9ULH1; ASAP1-stimulated ARF1 GTP hydrolysis, GDP FP detection; 0.19% of 360,000 active; inhibition, % at 16.5 µM; in the data active = inhibition above about 25%
Target sequence (Q9ULH1 325-724 limits assumed): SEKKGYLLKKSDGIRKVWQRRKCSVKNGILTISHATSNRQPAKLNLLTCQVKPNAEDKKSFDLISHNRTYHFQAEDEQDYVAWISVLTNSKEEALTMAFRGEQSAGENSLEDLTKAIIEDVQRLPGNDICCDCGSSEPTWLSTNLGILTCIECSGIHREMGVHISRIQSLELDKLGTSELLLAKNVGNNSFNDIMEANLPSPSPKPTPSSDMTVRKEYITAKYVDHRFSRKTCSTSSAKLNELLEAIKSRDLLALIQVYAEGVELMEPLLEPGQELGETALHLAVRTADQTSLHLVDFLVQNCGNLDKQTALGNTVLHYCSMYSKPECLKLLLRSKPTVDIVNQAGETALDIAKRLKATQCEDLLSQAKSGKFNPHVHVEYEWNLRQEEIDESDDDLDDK
Exocytosis inh – lytic granule exocytosis inhibition; TALL-104 LAMP-1 surface exposure, flow cytometry; cells stimulated with thapsigargin and PMA; inhibition, % at 10 µM; 0.66% of 360,000 active; AID 651702;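 active = inhibition above about 55%, limit read from the data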
V-ATPase pH – yeast V-ATPase proton transport regulation by pHLuorin. AID 504577. 0.37% of 350,000 active. S. cerevisiae, pHLuorin cytosolic pH fluorescence. response, % at 10 µM; in the data active = response mostly above about 7.3%, no sharp cut-off; inactive = mostly below about 5.4%; note: actives read high
ARFGAP1 inh – inhibitors of rat ARFGAP1 | Q62848 | Arfgap1-stimulated ARF1 GTP hydrolysis, GDP FP detection | inhibition, % at 16.5 µM | 0.26% of 360,000 active;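 active = inhibition above a per-plate limit, mean inhibition of low control wells plus 3 SD, cut at about 25% in these data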
Target sequence (Q62848 1-136 limits assumed): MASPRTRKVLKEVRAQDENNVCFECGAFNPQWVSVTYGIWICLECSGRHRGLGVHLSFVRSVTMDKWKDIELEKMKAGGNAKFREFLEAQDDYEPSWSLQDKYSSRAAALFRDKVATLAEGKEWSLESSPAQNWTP
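Repeats: one replicate per compound; assay system: rat Arfgap1 catalytic domain, aa 1-136; times: enzyme reaction 120 min at 25 °C after 20 min preincubation; detection: FP of antibody-bound GDP Alexa 633 tracer, ex 620/em 688 nm; benchmarks: high control wells lacking Arfgap1, low control full reaction with DMSO; reagent: human ARF1(Δ1-17)-GTP substrate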
NRP1-CendR mod – modulators of CendR peptide binding to human neuropilin-1; AID 602438; FAM-RPARPAR peptide binding to NRP-1, fluorescence polarization; 0.85% of 360,000 active; O14786; inhibition, % at 25 µM;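 active = inhibition or corrected inhibition above about 18%, plus a signal ratio from 0.5 to 1.5, limit read from the data, passing the limit was not always enough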
V-ATPase pH SP – regulators of yeast V-ATPase proton transport. response, % at 10 µM. AID 602197. shares compounds with V-ATPase pH. S. cerevisiae pHLuorin cytosolic pH. 2% of 980 active; in the data active = response above about 24%
Numbers stand for hits.

Screening COc1ccccc1C(=O)NCCC(=O)N1CCCC(C)C1 (centres undefined) returned ASAP1 GAP inh inactive, Exocytosis inh inactive, V-ATPase pH inactive, ARFGAP1 inh inactive and NRP1-CendR mod inactive.
For C[C@@H]1CN(c2ccc(N3CCNC[C@H]3C)cc2C#N)C[C@H](C)O1 the results were ASAP1 GAP inh inactive and ARFGAP1 inh inactive.
For COc1ccc(-c2c(-c3ccc(OC)c(F)c3)c3ccccc3n2C)cc1 the results were ASAP1 GAP inh inactive, Exocytosis inh inactive, V-ATPase pH 21.3, ARFGAP1 inh inactive, NRP1-CendR mod inactive and V-ATPase pH SP inactive.
O=C(NCc1ccccc1)[C@H]1CCCN1C(=O)[C@H]1CCCN1C(=O)c1ccc(OC(F)(F)F)cc1 was read as ASAP1 GAP inh inactive and ARFGAP1 inh inactive.
`CCN(CC)C(=O)CNC(=O)Cc1ccc(Cl)cc1` gave ASAP1 GAP inh inactive, Exocytosis inh inactive, V-ATPase pH 9.5, ARFGAP1 inh inactive, NRP1-CendR mod inactive and V-ATPase pH SP inactive.
For Clc1ccccc1CSC1=NCCCN1 the results were ASAP1 GAP inh inactive, Exocytosis inh inactive, V-ATPase pH inactive, ARFGAP1 inh inactive, NRP1-CendR mod inactive and V-ATPase pH SP inactive.
CC(=O)c1cccc(NC(=O)NCCc2c[nH]c3ccccc23)c1 was read as ASAP1 GAP inh inactive, Exocytosis inh inactive, V-ATPase pH inactive, ARFGAP1 inh inactive and NRP1-CendR mod inactive.
Screening CCC(C)NCCOCCOc1ccc(C)cc1Br (centres undefined) returned ASAP1 GAP inh inactive, Exocytosis inh inactive, V-ATPase pH 36, ARFGAP1 inh inactive, NRP1-CendR mod inactive and V-ATPase pH SP inactive.
CN(CC(=O)Nc1ccc(N2CCOCC2)cc1)C(=O)CC(c1ccccc1)c1ccccc1 was read as ASAP1 GAP inh inactive, Exocytosis inh inactive, V-ATPase pH 12, ARFGAP1 inh inactive, NRP1-CendR mod inactive and V-ATPase pH SP inactive.
`Cc1ccc(Cl)cc1NC(=O)COC(=O)CCN1C(=O)C2CC=CCC2C1=O` (centres undefined) gave ASAP1 GAP inh inactive, Exocytosis inh inactive, V-ATPase pH inactive, ARFGAP1 inh inactive and NRP1-CendR mod inactive.
`c1cc2c(cc1-n1cnnn1)OCO2` gave ASAP1 GAP inh inactive, Exocytosis inh inactive, V-ATPase pH inactive, ARFGAP1 inh inactive and NRP1-CendR mod inactive.
For COc1ccc(NC(=O)CSc2nc3ccsc3c(=O)n2CCC(=O)O)cc1 the results were ASAP1 GAP inh inactive, Exocytosis inh inactive, V-ATPase pH inactive, ARFGAP1 inh inactive and NRP1-CendR mod inactive.
COC/C=C/C1=CC2=CC(=O)C(C)(OC(=O)c3cnc4ccccc4n3)C(=O)C2=CN1C1CC1 (centres undefined) was read as ASAP1 GAP inh inactive, Exocytosis inh inactive, V-ATPase pH 12.0, ARFGAP1 inh inactive, NRP1-CendR mod inactive and V-ATPase pH SP inactive.
For CC(=O)c1ccc(S(=O)(=O)NCC2CCN(C(=O)C(=O)c3cc4ccccc4o3)CC2)cc1 the results were ASAP1 GAP inh inactive and ARFGAP1 inh inactive.
Screening COCCn1c(SCC(=O)NNC(=O)c2ccccc2)nc2ccccc2c1=O returned ASAP1 GAP inh inactive, Exocytosis inh inactive, V-ATPase pH 10.6, ARFGAP1 inh inactive, NRP1-CendR mod inactive and V-ATPase pH SP inactive.
Screening O=C(C1CCCCC1)N1CCc2ccccc21 returned ASAP1 GAP inh inactive, Exocytosis inh inactive, V-ATPase pH inactive, ARFGAP1 inh inactive and NRP1-CendR mod inactive.
CSc1ccc(C(=O)NCC2CCN(C(=O)C(=O)c3cc4ccccc4o3)CC2)cc1 was read as ASAP1 GAP inh inactive and ARFGAP1 inh inactive.
Screening COc1ccccc1CNS(=O)(=O)c1ccc2c(c1)CCCN2C(C)=O returned ASAP1 GAP inh inactive, Exocytosis inh inactive, V-ATPase pH 12, ARFGAP1 inh inactive, NRP1-CendR mod inactive and V-ATPase pH SP inactive.
`Cc1nc(C(=O)Nc2ccc(Cl)cc2)sc1C1(C)CC(c2cccc([N+](=O)[O-])c2)=NO1` (centres undefined) gave ASAP1 GAP inh inactive, Exocytosis inh inactive, V-ATPase pH 10.0, ARFGAP1 inh inactive, NRP1-CendR mod inactive and V-ATPase pH SP inactive.
`Cc1[nH]c2ccccc2c1CC(=O)Nc1ccc(Nc2cccnc2)c(-c2ccc(-c3ccccc3)cc2F)c1` gave ASAP1 GAP inh inactive and ARFGAP1 inh inactive.
Screening Cc1ccccc1Nc1nc(N)nc(-c2oc3ccccc3c2C)n1 returned ASAP1 GAP inh inactive, Exocytosis inh inactive, V-ATPase pH inactive, ARFGAP1 inh inactive and NRP1-CendR mod inactive.
For Cc1cccc(CN2CCN(C3CN(C4CCCCC4)S(=O)(=O)C3)CC2)c1 (centres undefined) the results were ASAP1 GAP inh inactive, Exocytosis inh inactive, ARFGAP1 inh inactive and NRP1-CendR mod inactive.
Screening CCOc1ccc(C2C(C#N)=C(N)SC(N)=C2C#N)c(OCC)c1 returned ASAP1 GAP inh inactive, Exocytosis inh inactive, V-ATPase pH 12, ARFGAP1 inh inactive, NRP1-CendR mod inactive and V-ATPase pH SP inactive.
Screening C/C(=N\Nc1ccccn1)c1cccs1 returned ASAP1 GAP inh inactive, Exocytosis inh inactive, V-ATPase pH 20.7, ARFGAP1 inh inactive, NRP1-CendR mod inactive and V-ATPase pH SP inactive.
`O=C(c1ccccc1)N1CCN(c2nc3ccc([N+](=O)[O-])cc3s2)CC1` gave ASAP1 GAP inh inactive, Exocytosis inh inactive, V-ATPase pH 15.5, ARFGAP1 inh inactive, NRP1-CendR mod inactive and V-ATPase pH SP inactive.
Screening Cc1ccccc1C(=O)N[C@@H](Cc1cccnc1)C(=O)N1CCC[C@H]1C(=O)NCCc1ccccc1Cl returned ASAP1 GAP inh inactive and ARFGAP1 inh inactive.
Screening CC(C)(C)OC(=O)N[C@@H](Cc1ccccc1)C(=O)N[C@@H](CO)[C@H](O)[C@@H]1C[C@@H]1C(=O)NC1CC1 returned ASAP1 GAP inh inactive, Exocytosis inh inactive, V-ATPase pH 11, ARFGAP1 inh inactive, NRP1-CendR mod inactive and V-ATPase pH SP inactive.
Screening O=[N+]([O-])c1cc(-c2csc(NCCc3nc4cc(Cl)c(N5CCCCC5)cc4n3CCCO)n2)ccc1Cl returned ASAP1 GAP inh inactive, Exocytosis inh inactive, V-ATPase pH 10, ARFGAP1 inh inactive, NRP1-CendR mod inactive and V-ATPase pH SP inactive.
Cc1ccc(NC(=O)c2ncn(CCCN3CCN(c4ccccn4)CC3)n2)cc1C was read as ASAP1 GAP inh inactive, Exocytosis inh inactive, V-ATPase pH 13, ARFGAP1 inh inactive, NRP1-CendR mod inactive and V-ATPase pH SP inactive.
`CC1CC(C)(C)NC(=S)N1CC(=O)NCc1ccc(F)cc1` (centres undefined) gave ASAP1 GAP inh inactive, Exocytosis inh inactive, V-ATPase pH 8.5, ARFGAP1 inh inactive, NRP1-CendR mod inactive and V-ATPase pH SP inactive.
